Most compounds without a hit are left out; they make up all but 2.7% or so of the library.
OX1R antag-1 = blocks the human orexin 1 receptor | O43613 | OX1R-expressing cells, FRET antagonist read-out | inhibition, % at 6.6 µM | hit rate 1.8% among 330,000; in the data active means inhibition mostly above about 38%, no sharp cut-off; inactive means mostly below about 40%;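 further: 0% = agonist challenge alone and 100% = reference antagonist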
OXTR agonist = agonists of human oxytocin receptor. P30559. CHO-OTR cells, Fluo-8 calcium fluorescence; normalized: DMSO 0%, oxytocin 100%. activation, % at 3 µM. hit rate 0.32% among 320,000. AID 2435;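 active means activation above the mean of all tested compounds plus 3 SD, cutoff set per screening run, cut at about 20% in these data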;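 further: peak over basal fluorescence ratio from a 100 s FLIPR kinetic read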
Target sequence (P30559 whole entry, looked up): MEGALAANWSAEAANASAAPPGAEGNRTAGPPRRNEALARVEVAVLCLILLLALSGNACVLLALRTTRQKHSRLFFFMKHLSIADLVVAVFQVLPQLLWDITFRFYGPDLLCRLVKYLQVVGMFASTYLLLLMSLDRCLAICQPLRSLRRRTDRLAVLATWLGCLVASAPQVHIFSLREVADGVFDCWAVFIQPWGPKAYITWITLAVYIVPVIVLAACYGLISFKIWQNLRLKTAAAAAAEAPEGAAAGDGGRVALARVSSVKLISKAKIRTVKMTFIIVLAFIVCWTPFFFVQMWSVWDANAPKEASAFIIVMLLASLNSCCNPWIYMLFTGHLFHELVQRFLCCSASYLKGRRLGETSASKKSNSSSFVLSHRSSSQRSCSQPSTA
OXTR potentiate = human OXTR potentiation | activation, % at 3 µM | CHO-OTR cells, Fluo-8 calcium fluorescence, potentiator mode; 0% = oxytocin EC15, 100% = EC100 | hit rate 0.061% among 320,000 | P30559;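 active means activation above that plate's cutoff, the mean activation of tested compounds plus 3 SD, cut at about 6.6% in these data, passing the limit was not always enough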;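 further: 100% uses oxytocin at 75 nM as the full agonist control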
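Material: CHO-OTR cells, human receptor; compound dosing: single dose, 3.0 µM nominal final compound concentration; schedule: 6 min compound pre-incubation at room temperature, 100 s kinetic read; measured by: kinetic Fluo-8 calcium fluorescence; read-out basis: % activation vs EC15 and EC100 oxytocin; controls: EC15 oxytocin alone as 0%, 75 nM oxytocin as 100%; replicates: singlicate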
OX1R antag-2 = antagonists of human orexin 1 receptor. O43613. CHO/OX1R cells, Fluo-8 calcium fluorescence, orexin A. inhibition, % at 5 µM. hit rate 0.43% among 330,000. AID 434989;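 active means inhibition above its plate's threshold, mean inhibition of all tested compounds on the plate plus 3 SD, cut at about 37% in these data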;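 further: 0% = orexin A challenge wells and 100% = SB-334867-A antagonist wells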
CHO parental Ca = signal in parental CHO cells, OX1R antagonist counter-screen | hit rate 0.63% among 330,000 | parental CHO-K1, ATP-induced calcium, Fluo-8 fluorescence | inhibition, % at 5.6 µM | AID 463079;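 active means inhibition above that plate's mean sample inhibition plus 3 SD, cut at about 26% in these data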;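 further: 0% = ATP-challenged DMSO wells and 100% = DMSO wells without ATP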
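Test system: parental CHO cells; detection: calcium-sensitive Fluo-8 fluorescence; evaluation: percent inhibition of calcium signal; also added: ATP as calcium-mobilizing challenge; repeats: one well per compound; control set: ATP-challenged DMSO wells low, unchallenged DMSO wells high; compound: single nominal dose of 5.6 µM per compound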
V1aR counter = V1a receptor agonism, counter-screen for OXTR agonists. hit rate 0.25% among 320,000. P37288. activation, % at 3 µM. CHO-V1R cells, Fluo-8 calcium fluorescence, agonist mode; 0% DMSO, 100% 3 nM vasopressin;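 active means activation above the mean activation of all tested compounds plus 3 SD, per screening run, cut at about 20% in these data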;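 further: signal is peak over basal fluorescence ratio across a 100 second FLIPR read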
OXTR agonist cf = confirmation of human oxytocin receptor agonists; shares compounds with OXTR agonist; hit rate 20% among 390; CHO-OTR cells, Fluo-8 calcium fluorescence, agonist; activation, % at 3 µM;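 active means mean activation above about 20% derived from the earlier single-dose screen, limit read from the data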;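 further: peak over minimum fluorescence ratio per well during a 100 second FLIPR read; 0% = DMSO alone and 100% = oxytocin high control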
V1R ag counter 3x = V1R agonism in triplicate, counter-screen for OXTR agonists; shares compounds with OXTR agonist; CHO-V1R cells, Fluo-8 calcium fluorescence, agonist; activation, % at 3 µM; hit rate 10% among 390; AID 434991;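 active means mean activation over triplicate exceeds the hit threshold set in the earlier primary screen, cut at about 20% in these data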;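 further: peak over basal fluorescence ratio within a 100 second read; 0% = DMSO alone and 100% = 3 nM vasopressin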
* marks the source's active call; other numbers are inactive results; nt = no result given; ! = not confirmed by another sample.

SMILES	OX1R antag-1	OXTR agonist	OXTR potentiate	OX1R antag-2	CHO parental Ca	V1aR counter	OXTR agonist cf	V1R ag counter 3x
Cc1cccc(-n2ncc3c2CCCC3NC(=O)C2(C(N)=O)CC2)c1C (configuration not stated)	10	6	-11	12	21	10	nt	nt
O=C(CCCn1c(=S)[nH]c2cc3c(cc2c1=O)OCO3)NCc1cccc(Cl)c1	14	-3	-10	-16	-18	-1	nt	nt
CCCN(CC(=O)Nc1cc(Cl)ccc1Cl)C(=O)/C=C/c1cc(OC)ccc1OC	43*	0	-5	32	-19	2	nt	nt
CCOC(=O)c1ccc2c(c1)N(C)C(=O)c1ccccc1S2	-6	-3	-6	-9	-9	-1	nt	nt
CC(C)Oc1ccc(C(CCN)C2CCCCC2)cc1 (configuration not stated)	-5	21*	-18	-17	6	6	17	8
COc1ccccc1-[n+]1c(C)cc(/C=C2\Sc3ccccc3N2C)cc1C	39	26*	-14	62*	69*	12	26*	26*
Cc1ccc2c(c1)-c1c(cnn1CC(=O)O)CO2	31	-1	-11	-10	-4	1	nt	nt
CC(c1ccccc1)N1CCC(CNC(=S)Nc2cccc(Cl)c2)C1 (configuration not stated)	17	22*	-16	1	22	16	18	8
C/C(CCc1ccco1)=N/NC(=O)CCC(=O)Nc1ccc(Br)cc1	16	-1	-1	-3	2	1	nt	nt
CC(=O)c1ccc(S(=O)(=O)NCCCC(=O)N(C)Cc2ccc3c(c2)OCO3)cc1	3	5	-7	-24	-14	5	nt	nt
CCCN1C(=O)S/C(=C/c2ccc(N3CCOCC3)o2)C1=O	30	20*	-4	-20	-7	7	31*	55*
CCOC(=O)c1cnn(-c2ccc([N+](=O)[O-])cc2)c1N	22	-1	-2	-12	-12	0	nt	nt
O=C(COC(=O)c1cc(S(=O)(=O)N2CCCC2)ccc1O)Nc1ccc(SC(F)F)cc1	26	21*	-11	22	-3	17	15	13
Cc1cc(Br)ccc1NC(=O)CN(C)C(=O)C1CSC2(C)CCC(=O)N12 (configuration not stated)	6	2	-4	-11	-7	1	nt	nt
CCOc1cc(N2CCOCC2)c(OCC)cc1NC(=O)COC(=O)COc1ccc(C#N)cc1	4	-1	-4	-19	0	-1	nt	nt
O=C(NNS(=O)(=O)c1ccc(F)cc1F)C1Cc2c(ccc3ccccc23)O1 (configuration not stated)	27	15	-29	51*	42*	16	nt	nt
CCN(CC)C(=O)Cn1cc(S(=O)(=O)CC(=O)Nc2ccccc2C)c2ccccc21	19	0	-4	-17	-24	0	nt	nt
CC(C)NC(=O)Nc1ccc2c(c1)C(=O)N([C@H](C)CO)C[C@H](C)[C@@H](CN(C)S(=O)(=O)c1ccc(F)cc1)O2	2	0	3	-9	-4	2	nt	nt
N#Cc1cc([N+](=O)[O-])ccc1N1CCCC1	31	0	-8	-8	-6	3	nt	nt
CCC1(c2ccc(F)cc2)NC(=O)N(CC(=O)N2c3ccccc3CC2C)C1=O (configuration not stated)	5	29*	-11	12	-14	19	15	11
Cc1ccc(OCCSc2nc3ccccc3n2CCC(=O)O)cc1	49*	0	-3	12	-10	2	nt	nt
CCOC(=O)NC(NCc1cccc(C(F)(F)F)c1)(C(F)(F)F)C(F)(F)F	16	25*	-10	-5	-2	0	-1	0
O=C(NC1CCCC1)C(c1cccs1)N(CC1CCCO1)C(=O)Cc1cccs1 (configuration not stated)	22	20*	-13	-8	-20	-1	-1	1
CCCCn1c(=O)nc2n(-c3ccccc3)c3ccccc3cc-2c1=O	31	-1	-4	-43	-26	0	nt	nt
Cc1c(Cl)cccc1NC(=S)NNc1ncc(C(F)(F)F)cc1Cl	8	29*	-12	30	1	16	7	7
SMILES	OX1R antag-1	OXTR agonist	OXTR potentiate	OX1R antag-2	CHO parental Ca	V1aR counter	OXTR agonist cf	V1R ag counter 3x
O=C(OCC(=O)N1CCCC1)c1cc(Cl)ccc1Cl	14	1	-11	-2	-2	0	nt	nt
c1ccc(CSc2nnc(-c3cccs3)n2Cc2ccco2)cc1	29	-2	4	-18	-6	4	nt	nt
Cc1c(C(=O)NCCc2ccc3c(c2)OCCO3)oc2ccccc12	38*	-1	-4	5	-8	0	nt	nt
OC(CNC1CCCCCC1)COc1cccc2ccccc12 (configuration not stated)	7	20*	-16	-21	-6	12	8	5
CC(C)Cn1c(N)c(C(=O)COC(=O)c2ccc3c(c2)OCCO3)c(=O)n(C)c1=O	19	20*	-24	15	21	13	9	9
CN1CCC(N(C)C(=O)c2cc(-c3ccc(F)cc3)nc3ccccc23)CC1	13	3	-3	-20	-18	2	nt	nt
COc1ccc(Cl)cc1C(=O)NNC(=O)COC(=O)CCN=C1NS(=O)(=O)c2ccccc21	15	0	-4	-15	-11	-1	nt	nt
CSc1nc(N)nc(SCC(=O)OC(C)C)c1C#N	20	2	2	-13	-8	0	nt	nt
C[C@H](NC(=O)OC(C)(C)C)C(=O)NCC1CCC(C(=O)N[C@@H](Cc2ccccc2)C(=O)O)CC1 (some centres not stated)	4	1	-5	-7	0	1	nt	nt
Cc1cc(C(=O)CSc2ncnc3ccccc23)c(C)n1C1CC1	0	5	-11	-30	-29	4	nt	nt
Cc1cc(C)cc(OCC(O)CN2CCC(CN3C(=O)c4cccc5cccc(c45)C3=O)CC2)c1 (configuration not stated)	18	25*	-11	1	17	16	3	1
CN(C(=O)CSc1nncc2ccccc12)c1ccccc1	10	0	-6	-12	-9	0	nt	nt
CC(=O)c1cccc(NC(=O)N2CCC(NC(=O)C3CCCCC3)CC2)c1	14	0	-6	-14	-1	0	nt	nt
COc1ccc(Nc2nc(-c3ccccc3)nc3ccccc23)c(OC)c1	22	30*	-27	-38	-13	6	0	0
CCCCCCCCCCCCCCCC[N+](C)(C)CC	14	21*	-9	33	29	4	21*	0
